According to the array DNA melting data of Ke et al. (doi:10.1101/2024.01.08.574731):

What was measured:
[1] = folding enthalpy; higher = less favourable; fluorescence melt of hairpins on a sequencing array, two-state fit; details: sodium 0.088 M
Procedure, shortened: (§1)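 Hairpins were imaged by Cy3 fluorescence on a sequenced MiSeq flow cell with annealed Cy3 and quencher oligos, in 50 mM Na-HEPES pH 8.0, 25 mM NaCl, in 2.5 °C steps up to 60 °C. Bootstrapped two-state fits of normalised signals gave melting temperature and folding enthalpy. Four replicates were combined by inverse variance, and fitted temperatures were raised by 9.35 °C to match UV melts.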

[2] = melting temperature; fluorescence melt of hairpins on a sequencing array, two-state fit, raised by 9.35 °C to match UV melts; details: sodium 0.088 M
Procedure, shortened: as §1

| Sequence | folding enthalpy [1] [kcal/mol] | Tm [2] [°C] |
| --- | --- | --- |
| GATCGCTCATGCGATC ((((((....)))))) | -40.2 | 67.8 |
| GATCGCTCTGGCGATC ((((((....)))))) | -37.7 | 69.1 |
| GATCGCTGAGCGATC ((((((...)))))) | -31 | 69 |
| GATCGCTTAGGCGATC ((((((....)))))) | -32.1 | 68.6 |
| GATCGGAAGCCGATC ((((((...)))))) | -34.7 | 55 |
| GATCGGAATACCGATC ((((((....)))))) | -33.1 | 56.6 |
| GATCGGAATCCGATC ((((((...)))))) | -34.8 | 53.5 |
| GATCGGAATGCCGATC ((((((....)))))) | -33.7 | 54.9 |
| GATCGGACCCCGATC ((((((...)))))) | -39.4 | 54.1 |
| GATCGGAGACCCGATC ((((((....)))))) | -36.6 | 53 |
| GATCGGAGAGCCGATC ((((((....)))))) | -30.3 | 54.8 |
| GATCGGAGCCCCGATC ((((((....)))))) | -32.6 | 54.7 |
| GATCGGAGCGCCGATC ((((((....)))))) | -31.4 | 55 |
| GATCGGAGTACCGATC ((((((....)))))) | -37.9 | 57.5 |
| GATCGGATACCGATC ((((((...)))))) | -36.4 | 56.6 |
| GATCGGATGCCGATC ((((((...)))))) | -19 | 63 |
| GATCGGATGGCCGATC ((((((....)))))) | -29.9 | 56.1 |
| GATCGGATTGCCGATC ((((((....)))))) | -28.7 | 55 |
| GATCGGCAGGCCGATC ((((((....)))))) | -34.9 | 66.8 |
| GATCGGCCAACCGATC ((((((....)))))) | -38.4 | 55.8 |
| GATCGGCCACCGATC ((((((...)))))) | -31.7 | 55.1 |
| GATCGGCCAGCCGATC ((((((....)))))) | -36.8 | 65.9 |
| GATCGGCCCGCCGATC ((((((....)))))) | -43.9 | 68.3 |
| GATCGGCCTACCGATC ((((((....)))))) | -36.5 | 57.9 |

| Sequence | folding enthalpy [1] [kcal/mol] | Tm [2] [°C] |
| --- | --- | --- |
| GATCGGCGAAAGCCTATC (((.(((....))).))) | -19.2 | 39.9 |
| GATCGGCGTTCCGATC ((((((....)))))) | -39.3 | 56.3 |
| GATCGGCTATCCGATC ((((((....)))))) | -38.4 | 55.8 |
| GATCGGCTCTCCGATC ((((((....)))))) | -47.3 | 55.4 |
| GATCGGCTTCCCGATC ((((((....)))))) | -35.5 | 56.4 |
| GATCGGGACACCGATC ((((((....)))))) | -38.4 | 66 |
| GATCGGGAGCCGATC ((((((...)))))) | -22 | 53.7 |
| GATCGGGATTCCGATC ((((((....)))))) | -39.7 | 57.5 |
| GATCGGGCACCCGATC ((((((....)))))) | -39.9 | 64.6 |
| GATCGGGCATCCGATC ((((((....)))))) | -41.9 | 63.3 |
| GATCGGGCCGCCGATC ((((((....)))))) | -37.2 | 59.1 |
| GATCGGGCTTCCGATC ((((((....)))))) | -41.2 | 59.4 |
| GATCGGGGAAACCCAATC (((.(((....))).))) | -20.8 | 32.8 |
| GATCGGGTACCGATC ((((((...)))))) | -44.7 | 67.5 |
| GATCGGGTTCCCGATC ((((((....)))))) | -42.5 | 62.8 |
| GATCGGGTTCCGATC ((((((...)))))) | -39.1 | 56.8 |
| GATCGGTACTCCGATC ((((((....)))))) | -38.3 | 59.3 |
| GATCGGTCACCCGATC ((((((....)))))) | -31.4 | 56.4 |
| GATCGGTCATCCGATC ((((((....)))))) | -39.7 | 59.4 |
| GATCGGTCCCCGATC ((((((...)))))) | -44.8 | 57.4 |
| GATCGGTCGCCCGATC ((((((....)))))) | -54.5 | 57.4 |
| GATCGGTCGTCCGATC ((((((....)))))) | -40.9 | 60.2 |
| GATCGGTGCCCGATC ((((((...)))))) | -40.8 | 58 |
| GATCGGTGCTCCGATC ((((((....)))))) | -40.8 | 57.9 |

| Sequence | folding enthalpy [1] [kcal/mol] | Tm [2] [°C] |
| --- | --- | --- |
| GATCGGTGGCCGATC ((((((...)))))) | -33.8 | 55.9 |
| GATCGGTTACCGATC ((((((...)))))) | -36.1 | 59.3 |
| GATCGGTTGGCCGATC ((((((....)))))) | -42 | 60.9 |
| GATCGGTTTCCCGATC ((((((....)))))) | -40.4 | 57.1 |
| GATCGTAAATACGATC ((((((....)))))) | -38.9 | 53 |
| GATCGTAAGCACGATC ((((((....)))))) | -36.4 | 53.9 |
| GATCGTAATAACGATC ((((((....)))))) | -37 | 53.9 |
| GATCGTACCTACGATC ((((((....)))))) | -50.5 | 55.6 |
| GATCGTAGAGACGATC ((((((....)))))) | -25.4 | 51.9 |
| GATCGTAGCAACGATC ((((((....)))))) | -38.6 | 54.7 |
| GATCGTAGTCACGATC ((((((....)))))) | -36.1 | 54.1 |
| GATCGTATACACGATC ((((((....)))))) | -38.4 | 53.9 |
| GATCGTATCGACGATC ((((((....)))))) | -35 | 55.2 |
| GATCGTATGACGATC ((((((...)))))) | -34 | 55.6 |
| GATCGTATGCACGATC ((((((....)))))) | -26.1 | 54.5 |
| GATCGTATTAACGATC ((((((....)))))) | -37.1 | 55.9 |
| GATCGTATTTACGATC ((((((....)))))) | -42.5 | 57.6 |
| GATCGTCAAGACGATC ((((((....)))))) | -37.5 | 58.7 |
| GATCGTCACAACGATC ((((((....)))))) | -39.3 | 56.9 |
| GATCGTCACGACGATC ((((((....)))))) | -43.1 | 57.8 |
| GATCGTCAGAACGATC ((((((....)))))) | -35.2 | 55.1 |
| GATCGTCAGGACGATC ((((((....)))))) | -45.6 | 58.3 |
| GATCGTCCACACGATC ((((((....)))))) | -34.7 | 53.9 |
| GATCGTCCGGACGATC ((((((....)))))) | -52.6 | 62.8 |

| Sequence | folding enthalpy [1] [kcal/mol] | Tm [2] [°C] |
| --- | --- | --- |
| GATCGTCGAAACGATC ((((((....)))))) | -38.3 | 53.5 |
| GATCGTCGAACGATC ((((((...)))))) | -33.9 | 53.1 |
| GATCGTCGACACGATC ((((((....)))))) | -43.9 | 52.2 |
| GATCGTCGCTACGATC ((((((....)))))) | -41.6 | 55 |
| GATCGTCGGTACGATC ((((((....)))))) | -27.3 | 53.8 |
| GATCGTCGTAACGATC ((((((....)))))) | -48.4 | 57.1 |
| GATCGTCTCACGATC ((((((...)))))) | -40.6 | 57.4 |
| GATCGTCTGACGATC ((((((...)))))) | -51.7 | 54 |
| GATCGTCTTACGATC ((((((...)))))) | -34.8 | 57.1 |
| GATCGTGACAACGATC ((((((....)))))) | -38.4 | 63.5 |
| GATCGTGAGAACGATC ((((((....)))))) | -31.5 | 59.3 |
| GATCGTGAGTACGATC ((((((....)))))) | -31.4 | 54 |
| GATCGTGCAGACGATC ((((((....)))))) | -40.9 | 58.9 |
| GATCGTGCTAACGATC ((((((....)))))) | -37.7 | 66.3 |
| GATCGTGGACACGATC ((((((....)))))) | -40.2 | 65.6 |
| GATCGTGGCGACGATC ((((((....)))))) | -29.9 | 61.4 |
| GATCGTGGTCACGATC ((((((....)))))) | -41.9 | 57.7 |
| GATCGTGTGAACGATC ((((((....)))))) | -39.2 | 62.7 |
| GATCGTGTGGACGATC ((((((....)))))) | -38 | 55.7 |
| GATCGTTAACACGATC ((((((....)))))) | -37.9 | 52.3 |
| GATCGTTACAACGATC ((((((....)))))) | -39 | 57.3 |
| GATCGTTACGACGATC ((((((....)))))) | -39.9 | 57.1 |
| GATCGTTATAACGATC ((((((....)))))) | -40.1 | 56.7 |
| GATCGTTATTACGATC ((((((....)))))) | -39.8 | 56.1 |
